PMC11500341 (Scientific Reports, 2024)
No end group written: not given here.

Tests used:
MCF-7 cells [1] = assay: Annexin V-FITC / PI assay, flow cytometry, MCF-7; type: cell-based; details: 72 h
How it was run: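 Test compound given to MCF-7 cells (0.2 × 10^6 per 35 mm dish) in these treatment groups: control, 0.05% DMSO vehicle, three test compound levels, doxorubicin, and doxorubicin plus the top level. Cells were trypsinized, washed twice in PBS and resuspended in binding buffer. Annexin V-FITC was added for 10 min, then PI (from a 50 µg/ml stock) for 20 min. Flow cytometry quadrants gave early apoptotic, late apoptotic, necrotic and healthy fractions.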

MCF-7 cells [2] = assay: MTT cell viability assay, MCF-7; type: cell-based; details: 24, 48 and 72 h
Rac1 [3] = assay: Rac1 concentration in serum and tumor tissue of mice by SPR; type: in vivo, Swiss Albino mice; details: tumor tissue lysate; 300 μm FGDWS; Mean ± SD; p-value 0.0001
P38α = assay: p38α concentration in serum and tumor tissue of mice by SPR; type: in vivo, Swiss Albino mice; details: 300 μm FGDWS, Mean ± SD
MDA-MB-231 cells [4] = assay: Cell migration; type: cell-based; details: after 48 h and 72 h
How it was run: (§1)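 Cells were seeded at 0.2 × 10^6 per 35 mm dish in DMEM with 10% FBS and left to adhere overnight at 37 °C in 5% CO2. Monolayers were scratched with a sterile pipette tip and imaged at time zero. They were then treated: control, 0.05% DMSO vehicle, three test compound levels, doxorubicin, and doxorubicin plus the top level. The scratched area was re-imaged at 24, 48 and 72 h.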

HEK-293 cells = assay: MTT cell viability assay, HEK-293; type: cell-based; details: 25-500 μm FGDWS, 24, 48 and 72 h
How it was run: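 HEK-293 cells (DMEM, 10% FBS, passage 28–33) were seeded at 4 × 10^3 per well and adhered overnight. Test compound was added at 25, 50, 100, 150, 300 and 500 for 24, 48 and 72 h at 37 °C, 5% CO2. MTT (5 mg/ml) was incubated for 4 h, medium removed and DMSO added. Absorbance at 570 nm gave percent viability.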

MCF-7 cells [5] = assay: Cell migration; type: cell-based; details: after 48 h and 72 h
How it was run: as §1

MDA-MB-231 cells [6] = assay: MTT cell viability assay, MDA-MB-231; type: cell-based; details: 24, 48 and 72 h
How it was run: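 MDA-MB-231 cells (passage 28–33; DMEM with 10% FBS and 1% penicillin/streptomycin) were seeded at 5 × 10^3 per well and left overnight. Four test compound doses were added for 24, 48 or 72 h at 37 °C in 5% CO2. MTT (5 mg/ml solution) was added for 4 h, medium removed, formazan dissolved in DMSO and read at 570 nm. Results were expressed as percent viability.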

Phospho-p38α (Y-182) = assay: Phospho-p38α concentration in serum and tumor tissue of mice by SPR; type: in vivo, Swiss Albino mice; details: 300 μm FGDWS, Mean ± SD, p-value 0.0001
[7] = test system: Caspase 3/7 in MCF-7 cells; assay: Caspase glow 3/7 assay, MCF-7; type: cell-based; details: p ≤ 0.0001
LIMK1 = LIMK1 concentration in serum and tumor tissue of mice by SPR; type: in vivo, Swiss Albino mice; details: 300 μm FGDWS, Mean ± SD
VEGF = assay: Western blot, VEGF expression; type: cell-based, human; details: MCF-7 and MDA-MB-231; after treatments
How it was run: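 MCF-7 and MDA-MB-231 lysates were taken 48 h and 72 h after the treatment groups. Protein was quantified by BCA and 30 µg run on 10% SDS-PAGE, then transferred to PVDF. Membranes were blocked 2 h in 5% milk in TBS-T. Mouse anti-human VEGF (1:300, in 5% BSA TBS-T) was applied overnight at 4 °C, then 2 h at room temperature. Detection used HRP goat anti-mouse (1:4000) and ECL, with band densitometry.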

Rac1 [8] = target: Rac1 (Homo sapiens, UniProt P63000); assay: SPR binding of peptide to immobilized Rac1
[9] = test system: Caspase 3/7 in MDA-MB-231 cells; assay: Caspase glow 3/7 assay, MDA-MB-231; type: cell-based; details: p ≤ 0.0001
How it was run: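 MDA-MB-231 cells were seeded at 5 × 10^3 per well and adhered overnight. They were exposed to the test compound (P1 75, P2 150, P3 300), Dox 0.2 or Dox + P3 for 24, 48 or 72 h. Caspase-Glo 3/7 reagent (substrate/luciferase) was added, followed by 30–60 min at 25 °C. Luminescence was then read.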

Cofilin1 = Cofilin1 concentration in serum and tumor tissue of mice by SPR; type: in vivo, Swiss Albino mice; details: 300 μm FGDWS, Mean ± SD
Phospho-LIMK1 (T-508) = assay: Phospho-LIMK1 concentration in serum and tumor tissue of mice by SPR; type: in vivo, Swiss Albino mice; details: 300 μm FGDWS, Mean ± SD
MDA-MB-231 cells [10] = assay: Annexin V-FITC / PI assay, flow cytometry, MDA-MB-231; type: cell-based
How it was run: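 Cells were seeded at 0.2 × 10^6 per 35 mm dish and treated per group: control, vehicle (0.05% DMSO), test compound P1 75, P2 150, P3 300, Dox 0.2, or Dox + P3. They were then trypsinized, washed twice in PBS and resuspended in 1X binding buffer. Staining was annexin V-FITC for 10 min, then PI (50 µg/ml stock) for 20 min. Flow cytometry gave four-quadrant populations.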

Phospho-Cofilin1 (S-3) = assay: Phospho-Cofilin1 concentration in serum and tumor tissue of mice by SPR; type: in vivo, Swiss Albino mice; details: 300 μm FGDWS, Mean ± SD
Rac1 [11] = assay: Western blot, Rac1 expression; type: cell-based, human; details: for % change of protein expression: vs CT; for Rac1 expression (in words): 48 and 72 h
How it was run: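 MCF-7 cells (DMEM, 10% FBS) were treated per group for 48 and 72 h. Lysate protein was measured by BCA, and 30 µg was run on 10% SDS-PAGE and transferred to PVDF. Blots were blocked in 5% milk/TBS-T for 2 h. Rabbit anti-Rac1 (1:250) and GAPDH (1:500) antibodies were applied overnight at 4 °C, then 2 h at room temperature. HRP secondary (1:4000) and ECL detection followed, with band densitometry.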

Rac1 and Tiam1 complex = details: cited from earlier work
breast-cancer cells = details: cited from earlier work
[12] = tumor tissue lysate, p-value 0.001
[13] = MCF-7, 48 h, P3 300 μm / Dox 0.2 μm / Dox + P3 0.2 μm + 300 μm
[14] = MCF-7, 72 h, P3 300 μm / Dox 0.2 μm / Dox + P3 0.2 μm + 300 μm
[15] = MDA-MB-231, 48 h, P3 300 μm / Dox 0.2 μm / Dox + P3 0.2 μm + 300 μm
[16] = MDA-MB-231, 72 h, P3 300 μm / Dox 0.2 μm / Dox + P3 0.2 μm + 300 μm

FGDWS [FGDWS]
population of apoptotic cells, dose dependence (MCF-7 cells [1]): increased with increasing FGDWS doses P1 to P3
cell viability, dose and time dependence (MCF-7 cells [2]): decreased in dose dependent manner with time
Rac1 concentration (Rac1 [3]): 0.72 ± 0.02 ng/µL
P38α concentration (P38α; serum, day 45, p-value 0.004): 3.13 ± 0.96 ng/µL
P38α concentration (P38α; [12]): 0.97 ± 0.06 ng/µL
rate of cell proliferation and migration (ranking) (MDA-MB-231 cells [4]): slowest in Dox + P3 followed by Dox, P3, P2 and P1
toxic effect on normal cells (HEK-293 cells): no toxic effect
rate of cell proliferation and migration (ranking) (MCF-7 cells [5]): slowest in Dox + P3 followed by Dox, P3, P2 and P1
cell viability, dose and time dependence (MDA-MB-231 cells [6]): decreased in dose dependent manner with time
Phospho-p38α concentration (Phospho-p38α (Y-182); serum, day 45): 2.66 ± 0.16 ng/µL
Phospho-p38α concentration (Phospho-p38α (Y-182); tumor tissue lysate): 2.77 ± 0.11 ng/µL
fold change in RLU with respect to control (caspase 3/7) ([7]; MCF-7, 48 h, P1 75 μm): 0.24
fold change in RLU with respect to control (caspase 3/7) ([7]; MCF-7, 48 h, P2 150 μm): 0.402
fold change in RLU with respect to control (caspase 3/7) [7, 13]: 0.93
fold change in RLU with respect to control (caspase 3/7) ([7]; MCF-7, 72 h, P1 75 μm): 0.33
fold change in RLU with respect to control (caspase 3/7) ([7]; MCF-7, 72 h, P2 150 μm): 0.47
fold change in RLU with respect to control (caspase 3/7) [7, 14]: 0.66
LIMK1 concentration (LIMK1; serum, day 45, p-value 0.0001): 6.86 ± 1.46 ng/µL
LIMK1 concentration (LIMK1; tumor tissue lysate, p-value 0.005): 6.37 ± 1.04 ng/µL
VEGF expression (in words) (VEGF): downregulated after treatments with peptide and Dox
Kd (Rac1 [8]): 807 nM
KA (association constant) (Rac1 [8]; SPR, Rac1 immobilized on CM5 (4000 RU), BIAevaluation 3.0): 1.24e+06 M⁻¹
fold change in RLU with respect to control (caspase 3/7) ([9]; MDA-MB-231, 48 h, P1 75 μm): 0.16
fold change in RLU with respect to control (caspase 3/7) ([9]; MDA-MB-231, 48 h, P2 150 μm): 0.25
fold change in RLU with respect to control (caspase 3/7) [9, 15]: 0.305
fold change in RLU with respect to control (caspase 3/7) ([9]; MDA-MB-231, 72 h, P1 75 μm): 0.35
fold change in RLU with respect to control (caspase 3/7) ([9]; MDA-MB-231, 72 h, P2 150 μm): 0.57
fold change in RLU with respect to control (caspase 3/7) [9, 16]: 0.65
Cofilin1 concentration (Cofilin1; serum, day 45, p-value 0.028): 2.68 ± 0.28 ng/µL
Cofilin1 concentration (Cofilin1; tumor tissue lysate, p-value 0.0048): 2.83 ± 0.53 ng/µL
Phospho-LIMK1 concentration (Phospho-LIMK1 (T-508); serum, day 45, p-value 0.008): 7.58 ± 2.25 ng/µL
Phospho-LIMK1 concentration (Phospho-LIMK1 (T-508); [12]): 8.01 ± 1.22 ng/µL
population of apoptotic cells, dose dependence (MDA-MB-231 cells [10]; 72 h): increased with increasing FGDWS doses P1 to P3
apoptotic cell population (MDA-MB-231 cells [10]; higher dose of peptide (P3 300 μm), or in combination with Dox): 38.3%
Phospho-Cofilin1 concentration (Phospho-Cofilin1 (S-3); serum, day 45, p-value 0.006): 8.35 ± 1.15 ng/µL
Phospho-Cofilin1 concentration (Phospho-Cofilin1 (S-3); [12]): 7.14 ± 1.34 ng/µL
% change of protein expression (Rac1 [11]; MCF-7, 48 h, P1 75 μm): 1.08%
% change of protein expression (Rac1 [11]; [13]): 25.84%
% change of protein expression (Rac1 [11]; MCF-7, 72 h, P1 75 μm): 12.74%
% change of protein expression (Rac1 [11]; [14]): 31.23%
Rac1 expression (in words) (Rac1 [11]; MCF-7): downregulated significantly with increase in concentration of peptide dose from P1 to P3
% change of protein expression (Rac1 [11]; MDA-MB-231, 48 h, P1 75 μm): 21.41%
% change of protein expression (Rac1 [11]; [15]): 36.01%
% change of protein expression (Rac1 [11]; MDA-MB-231, 72 h, P1 75 μm): 15.03%
% change of protein expression (Rac1 [11]; [16]): 48.31%
Rac1 expression (in words) (Rac1 [11]; MDA-MB-231): downregulated significantly with increase in concentration of peptide dose from P1 to P3

COc1cccc2c1C(=O)c1c(O)c3c(c(O)c1C2=O)C[C@@](O)(C(=O)CO)C[C@@H]3O[C@H]1C[C@H](N)[C@H](O)[C@H](C)O1 [Dox, Doxorubicin, reference compound]
rate of cell proliferation and migration (ranking) (MDA-MB-231 cells [4]): slowest in Dox + P3 followed by Dox, P3, P2 and P1
rate of cell proliferation and migration (ranking) (MCF-7 cells [5]): slowest in Dox + P3 followed by Dox, P3, P2 and P1
fold change in RLU with respect to control (caspase 3/7) [7, 13]: 1.64
fold change in RLU with respect to control (caspase 3/7) [7, 14]: 0.79
VEGF expression (in words) (VEGF): downregulated after treatments with peptide and Dox
fold change in RLU with respect to control (caspase 3/7) [9, 15]: 0.84
fold change in RLU with respect to control (caspase 3/7) [9, 16]: 1.02
% change of protein expression (Rac1 [11]; [13]): 13.13%
% change of protein expression (Rac1 [11]; [14]): 43.31%
% change of protein expression (Rac1 [11]; [15]): 32.57%
% change of protein expression (Rac1 [11]; [16]): 31.39%

CCN(CC)CCCC(C)Nc1nc(C)cc(Nc2ccc3nc(C)cc(N)c3c2)n1 (centres unmarked) [NSC23766]
inhibition of Rac1-Tiam1 interaction (Rac1 and Tiam1 complex): inhibits the interactions between Rac1 and Tiam1 complex
cell cycle arrest and apoptosis (breast-cancer cells): induce G1 cell cycle arrest and apoptosis
